From PubChem
Only some compounds are listed: those with a hit (about 2.9% of all), similar ones and a draw of the others.
PGC1a acetyl inh: inhibitors of PGC1a acetylation signal, primary screen, cell-based, U2OS, AlphaScreen, inhibitor mode | AlphaScreen anti-acetyl-lysine; with virally co-expressed GCN5 acetyltransferase | actives 0.17% (n = 350,000) | AID 651687, 2012 | inhibition, % at 15.6 µM;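 active = every replicate shows inhibition of at least 40%; inconclusive = mean inhibition at least 40% but some replicate below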;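 also: 0% = neutral control wells and 100% = positive control wells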
FGF22 binding: binders of human FGF22 protein, primary screen, FGF22 synaptogenesis inhibitor project, biophysical, thermal shift, single point; Fibroblast growth factor 22 (Homo sapiens), Q9HCT0; recombinant FGF22 thermal shift, SYPRO orange fluorescence; percent of sucrose octasulfate shift, DMSO zero; activity (Tm shift, normalised), % at 9.99 µM; actives 1.5% (n = 340,000); AID 651658, 2012;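 active = mean Tm shift, scaled 0 neutral to 100 positive control, at about 1.3% or above, every replicate too, limit read from the data; inconclusive = no clear call, values can overlap the other calls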
Target sequence (Q9HCT0 whole entry, looked up): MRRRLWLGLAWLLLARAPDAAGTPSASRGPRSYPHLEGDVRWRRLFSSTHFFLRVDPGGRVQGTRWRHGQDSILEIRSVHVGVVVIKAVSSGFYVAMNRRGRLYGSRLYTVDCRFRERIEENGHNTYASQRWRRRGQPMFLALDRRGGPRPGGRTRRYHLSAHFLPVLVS
Vif inh: HIV Vif self-association inhibitors, primary screen, imaging, HEK293T, single point; HEK293T cells, Vif self-association by quenched fluorescence, 24 h; inhibition, % at 7.49 µM; AID 602346, 2012; actives 0.35% (n = 340,000); in the data active = inhibition above about 50%, passing the limit was not always enough; inconclusive = no clear call, values can overlap the other calls; inactive = below about 31%
PglD inh: C. jejuni PglD acetyltransferase inhibitors, primary screen, biochemical, DTNB colorimetric, single point; UDP-N-acetylbacillosamine N-acetyltransferase PglD (Campylobacter jejuni); purified PglD enzyme, DTNB colorimetric CoA detection; inhibition, % at 12.5 µM; actives 0.098% (n = 360,000); AID 602405, 2012; in the data active = inhibition above about 16%, passing the limit was not always enough; inconclusive = no clear call, values can overlap the other calls
rRNA inh HTS: reduced GFP signal of wild-type E. coli, primary screen, bacterial rRNA inhibitor project, GFP/RFP fluorescence, OD600, single point. actives 1.6% (n = 350,000). GFP signal change (wild-type ribosome), % (no concentration beside the values). E. coli WT GFP vs humanized-ribosome RFP mutants, 24 h; hits give low values; DMSO median 0, no signal -100. AID 720706, 2013;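 active = significant combined selectivity score with lowered wild-type GFP, culture density cut under 30%, mutant RFP and density less affected; inactive = any of these conditions unmet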
Cneo AK release: Cryptococcus neoformans cell lysis inducers, primary screen, AK release luminescence, single concentration. C. neoformans lysis, adenylate kinase release luminescence, 4 h; normalised: neutral wells 0, clomiphene wells 100. lysis activity, % at 15 µM. actives 0.2% (n = 360,000). AID 651654, 2012;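 active = mean lysis activity across replicates of at least 80%, whatever share of replicates individually reach that level; inactive = mean lysis activity below 80%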
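Signal: Adenylate kinase release luminescence | Assay system: Log-phase Cryptococcus neoformans yeast cells | Input: Cells at 5 × 10^6 per mL | Buffer or medium: Fresh YPD growth medium | Compound: Single dose | Schedule: Static 4 h at 37 °C with compound, 1 h detection | Controls: Clomiphene | Read-out: Luminescence rise reflecting yeast cell lysis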
The depositor's hits bear a star; ? = inconclusive; . = no result given.

SMILES | PGC1a acetyl inh | FGF22 binding | Vif inh | PglD inh | rRNA inh HTS | Cneo AK release
Cc1ccc[n+](CC(=O)c2ccc(NC(=O)c3ccccc3)cc2)c1 | . | 44* | 22 | . | 13 | .
Nc1ncnc2c1ncn2[C@@H]1O[C@H](CO)C[C@H]1O | 0 | 0 | 56* | 3 | . | 1
CC(C)NC(=O)Nc1cccc2c1O[C@@H](CN(C)Cc1ccncc1)[C@@H](C)CN([C@H](C)CO)C2=O | 4 | 0 | . | 2 | 4 | -3
NC(=O)N/N=C(/CCCCCC/C(=N\NC(N)=O)c1ccccc1)c1ccccc1 | 6 | 0 | -8 | 5 | -26* | -2
CCOCc1[nH]c(=S)[nH]c(=O)c1Cc1ccc(OCC)cc1 | -5 | 43* | -1 | . | 15 | .
Cc1noc(C)c1S(=O)(=O)N(C)C[C@H]1OCCCC[C@@H](C)Oc2ccc(NC(=O)CCCCCC(=O)Nc3ccccc3N)cc2C(=O)N([C@@H](C)CO)C[C@@H]1C | -14 | 0 | . | 3 | -1 | 97*
CC(C)c1ccc(CC(NC(=O)c2ccccc2)C(=O)NCC(=O)O)cc1 (configuration not stated) | 2 | 43* | -4 | . | 4 | .
O=C(C[C@@H]1C=C[C@@H](NS(=O)(=O)c2ccc(F)cc2)[C@H](CO)O1)NCCN1CCCCC1 | -1 | 0 | . | 1 | 3 | 0
O=C(C[C@@H]1CC[C@@H](NC(=O)Cc2ccccn2)[C@H](CO)O1)NCCCN1CCOCC1 | 1 | 0 | . | 1 | 4 | -2
Cc1[nH]n(-c2ccccc2)c(=O)c1C(c1cccc([N+](=O)[O-])c1)c1c(C)[nH]n(-c2ccccc2)c1=O | . | 0 | 0 | . | -46* | .
O=C([C@H]1[C@H](CO)[C@H]2Cn3c(ccc(-c4ccccc4)c3=O)[C@H]2N1Cc1cocn1)N1CCCCC1 | . | 0 | . | 7 | 2 | 0
COc1ccc(C)cc1-n1c(=O)c2ccccc2c2ccccc2c1=O | -5 | 0 | 6 | . | -26* | .
O=C(COc1ccccc1Br)c1ccc(O)cc1O | . | 1 | -3 | 2 | -42* | 7
NC(=O)CCC(=O)N1CCCC(C(=O)c2ccc3c4c(cccc24)CC3)C1 (configuration not stated) | . | 43* | 2 | . | -5 | .
Cc1ccccc1S(=O)(=O)N[C@@H]1CC[C@@H](CCn2cc(-c3ccccc3)nn2)O[C@@H]1CO | 2 | 0 | . | -1 | -6 | -1
O=C1OC[C@@H]2CCCN2C(=O)[C@@H](CC(=O)N(CCO)Cc2ccccc2)C/C=C\C[C@@H]1Cc1ccc(F)cc1 | . | 44* | -3 | 2 | -9 | -2
COc1ccc(C(=O)Nc2cccnc2Sc2ccc(Cl)cc2)cc1 | 1 | 29* | 12 | -2 | -5 | 0
CCOC(=O)C1=CC[C@@H](c2ccccc2)[C@@H]1C(=O)c1ccc(OC)cc1 | -2 | 0 | . | -1 | . | -5
COc1ccc(-c2cc(=O)oc3cc(OC(C)C(=O)NC(Cc4c[nH]c5ccc(O)cc45)C(=O)O)ccc23)cc1 (configuration not stated) | -3 | 0 | -10 | 4 | . | 0
COc1ccccc1NC(=O)CN1CCSc2ccccc21 | . | 0 | -5 | . | -21* | .
O=C(CSc1ncnc2[nH]ncc12)Nc1cccc(Oc2ccccc2)c1 | 0 | 0 | 2 | -4 | -43* | -2
COc1ccc2c(c1OC)C(=O)OC2Nc1nc(-c2cc3cc(Br)ccc3oc2=O)cs1 (configuration not stated) | -5 | 0 | -11 | -4 | -26* | -11
O=C(NC[C@H]1[C@@H](c2ccccc2)[C@@H](CO)N1Cc1ccccn1)C1CCC1 | 8 | . | . | 1 | 3 | 0
O=C(C[C@@H]1CC[C@@H]2[C@H](COC[C@H](O)CN2Cc2cccc(C(F)(F)F)c2)O1)NCc1ccccc1 | -1 | 0 | . | -1 | -6 | 97*
CN1CCC/C1=C1/C(=O)N(c2ccccc2)N=C1NC(=O)Nc1cccc(Cl)c1 | . | -1 | 8 | . | -31* | .
SMILES | PGC1a acetyl inh | FGF22 binding | Vif inh | PglD inh | rRNA inh HTS | Cneo AK release
COc1cccc(C(C(=O)NC2CCCCC2)N(C(=O)Cc2cccs2)c2ccc(-n3cnnn3)c(OC)c2)c1 (configuration not stated) | 18 | . | -6 | -2 | . | 0
Cc1cc(C)c(O)c(-c2cc(C(=O)Nc3cccnc3)[nH]n2)c1 | -7 | 0 | -9 | . | -33* | .
O=C(N/N=C/c1ccccc1O)C1SCCCS1 | . | 0 | -9 | . | -14* | .
COCc1nnc(NC(=O)c2cc(OC)c(OC)cc2[N+](=O)[O-])s1 | . | . | 2 | . | . | .
CCOc1ccc(N2CC(C(=O)Nc3ccc(S(=O)(=O)NCC4CCCO4)cc3)CC2=O)cc1 (configuration not stated) | 56* | 0 | 5 | 4 | 4 | 1
Cc1ccc(-c2c[n+](CC(=O)Nc3nc(-c4ccccc4)cs3)c3n2CCC3)cc1 | . | 0 | -11 | . | -47* | .
CCOC(=O)c1nn(C)c2[nH]c(=O)n(C)c(=O)c12 | -3 | 44* | -2 | -2 | 0 | -2
C[C@H]1CCCCO[C@H](CN(C)Cc2ccc3c(c2)OCO3)[C@@H](C)CN([C@@H](C)CO)C(=O)c2cc(NC(=O)C3CCCCC3)ccc2O1 | . | 0 | . | 2 | 2 | 0
C[C@H](CO)N1C[C@H](C)[C@@H](CN(C)C(=O)Nc2cccc3ccccc23)Oc2ccc(NC(=O)C3CC3)cc2CC1=O | -3 | 0 | . | -1 | 4 | -18
O=c1cc(CCc2ccccc2)[nH]c(=O)[nH]1 | . | 0 | 0 | . | 7 | .
Nc1ccc2nc(-c3ccccc3)[nH]c2c1 | . | . | 8 | 2 | . | -5
NNC(=O)C1CCCN1S(=O)(=O)c1ccc(Cl)cc1 (configuration not stated) | -2 | 43* | -4 | . | 11 | .
CCCCNC(=O)C1(C)CCCCN1C(=O)c1csnn1 (configuration not stated) | . | 44* | 21 | 0 | 5 | 0
CC(C)(C)C(=O)N1CCN(c2ccc([N+](=O)[O-])c(NCC3CCCO3)c2)CC1 (configuration not stated) | -10 | . | -2 | -3 | -38* | 2
CC(c1ccc(Cl)cc1)n1c(-c2ccc3ccccc3n2)n[nH]c1=S (configuration not stated) | -12 | 0 | 3 | 0 | -54 | 38
O=C(c1cnccn1)N1CC(=O)N2[C@@H](CO)[C@@H](c3ccc(C#CC4CCCCC4)cc3)[C@@H]2C1 | 10 | . | . | . | 2 | .
COc1ccc2c3c([nH]c2c1)[C@H](CO)N(Cc1ccccc1)CC31CN(S(=O)(=O)c2ccc(C)cc2)C1 | 0 | 0 | . | . | 3 | .
Cc1cc(NC(=O)C2CC(c3c(F)cccc3Cl)=NO2)n(-c2ccccc2)n1 (configuration not stated) | . | 0 | 12 | . | -9 | .
